SENP8 block-1 – SENP8 (human) protease inhibition; recombinant SENP8, Nedd8 substrate fluorescence; inhibition, % at 20 µM; 360,000 compounds, 0.64% hits; in the data active = inhibition mostly above about 40%, no sharp cut-off; inactive = mostly below about 27%
Target sequence (Q96LD8 whole entry, looked up): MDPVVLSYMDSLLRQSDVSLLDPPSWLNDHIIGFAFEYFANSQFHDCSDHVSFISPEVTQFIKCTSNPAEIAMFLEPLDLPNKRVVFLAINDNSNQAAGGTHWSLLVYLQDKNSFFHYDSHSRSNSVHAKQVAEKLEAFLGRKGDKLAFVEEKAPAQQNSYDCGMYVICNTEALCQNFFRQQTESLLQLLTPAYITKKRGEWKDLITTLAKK
SENP7 inh – blocks the human protease SENP7; Q9BQF6; recombinant SENP7, Z-RLRGG-aminoluciferin luminescence, 40 min; inhibition, % at 5 µM; 330,000 compounds, 1.5% hits; AID 434973;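 active = inhibition above about 50% at the single test dose, limit read from the data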
Target sequence (Q9BQF6 706-1050 limits assumed): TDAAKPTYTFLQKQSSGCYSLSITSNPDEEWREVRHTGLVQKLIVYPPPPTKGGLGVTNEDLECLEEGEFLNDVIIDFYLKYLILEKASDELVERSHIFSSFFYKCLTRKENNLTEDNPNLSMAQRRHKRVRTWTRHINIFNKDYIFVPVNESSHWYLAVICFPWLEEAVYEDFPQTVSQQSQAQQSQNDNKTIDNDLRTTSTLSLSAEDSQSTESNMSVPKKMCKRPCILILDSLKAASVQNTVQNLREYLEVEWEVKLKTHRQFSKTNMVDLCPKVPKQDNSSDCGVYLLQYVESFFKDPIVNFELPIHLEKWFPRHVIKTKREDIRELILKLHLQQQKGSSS
SENP6 block – SENP6 protease inhibition; Q9GZR1; Recombinant SENP6 catalytic domain, aminoluciferin luminescence; inhibition, % at 10 µM; 330,000 compounds, 1.8% hits;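 active = inhibition above about 50% at the single tested dose, limit read from the data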
SENP8 block-2 – SENP8 protease inhibition; 330,000 compounds, 1.2% hits; AID 2540; purified SENP8, Z-RLRGG-aminoluciferin cleavage, luminescence; inhibition, % at 10 µM; Q96LD8; in the data active = inhibition above about 50%
SENP1 inh – inhibitors of human SENP1 SUMO protease catalytic domain; 360,000 compounds, 0.21% hits; inhibition, % at 10 µM; recombinant SENP1 catalytic domain, CyPet-SUMO1-YPet FRET cleavage; Q9P0U3;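 active = inhibition at least 30% at 10 µM, raw YFP signal under a set limit, fluorescence ratio 0.5 to 1.5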
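Test system: human SENP1 catalytic domain; medium: Tris pH 8 buffer plus EDTA, NaCl, BME, BSA, NP40, catalase; incubation: 50 min reaction at room temperature; technique: FRET, CFP and YFP emission; controls: no-enzyme low control and enzyme-plus-DMSO high control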
SENP8 conf – confirmation of human SENP8 protease inhibitors | shares compounds with SENP7 inh | Recombinant SENP8, Z-RLRGG-aminoluciferin luminescence, 60 min | inhibition, % at 12.5 µM | 6,200 compounds, 40% hits | AID 488912;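 active = mean inhibition across replicates above about 50%, limit read from the data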
SENP6 confirm – confirmation of human SENP6 protease inhibitors; shares compounds with SENP7 inh; recombinant SENP6, Z-RLRGG-aminoluciferin luminescence; inhibition, % at 12.5 µM; 6,200 compounds, 58% hits
SENP7 conf – confirmation of human SENP7 protease inhibitors; shares compounds with SENP7 inh; recombinant SENP7, Z-RLRGG-aminoluciferin luminescence, 40 min; 6,200 compounds, 69% hits; inhibition, % at 12.5 µM
Casp3 SENP sel – caspase-3 inhibition (SENP selectivity assay); 6,200 compounds, 60% hits; purified caspase-3, Z-DEVD-aminoluciferin luminescence, 60 min; shares compounds with SENP7 inh; inhibition, % at 12.5 µM;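 active = mean inhibition above about 50%, limit read from the data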
Luc interf – interferes with luciferase luminescence in SENP counter-screen; Pre-incubated SENP8/Z-RLRGG-aminoluciferin, luciferase luminescence interference; inhibition, % at 12.5 µM; shares compounds with SENP7 inh; 6,200 compounds, 39% hits;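 active = mean inhibition above about 50% when retested at one dose, limit read from the data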
Of the large screens only hits and unclear results are named; the others gave an inactive call (follow-up assays come after a bar, where shown). The list is not random: actives were taken first. Their share in the collection is about 2.5%.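 The calls were made as follows, unless noted: active = mean inhibition above about 50% in the one-dose retest (limit read from the data); inactive = the rest.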

CCN(CC(=O)Nc1c(F)cccc1F)C(=O)C1CC(=O)N(CCc2ccc(OC)c(OC)c2)C1 (centres undefined)	none
O=C(/C=C/Nc1cccc(O)c1)c1ccccc1	SENP7 inh 98, SENP6 block 97, SENP8 block-2 96 | SENP8 conf 99 | SENP6 confirm 99 | SENP7 conf 103 | Casp3 SENP sel 97 | Luc interf 98
CC(=O)Cc1nsc(NC(=O)c2oc(-c3ccccc3Cl)cc2C)n1	none
COc1ccc(-c2nn3c(=O)c(C)nnc3s2)cc1	none
Cc1ccc(-c2cc(-c3ccc(C)cc3O)[nH]n2)cc1	none
CC(=O)CSc1nc2ccccc2o1	none
Cc1c(-c2ccccc2)cnc2c(C)cccc12	none
COc1ccccc1/C=N/Nc1nccnc1Cl	SENP7 inh 91, SENP6 block 90, SENP8 block-2 85 | SENP8 conf 86 | SENP6 confirm 85 | SENP7 conf 98 | Casp3 SENP sel 95 | Luc interf 89
ON=Cc1ccnc2ccccc12	none (no result: SENP7 inh, SENP6 block, SENP8 block-2)
O=C(CCCOc1ccccc1)N1CCCCC1	SENP6 block 55.0 | SENP8 conf inactive | SENP6 confirm inactive | SENP7 conf 69.4 | Casp3 SENP sel 78.7 | Luc interf inactive
CC(=O)Nc1cccc(NC(=O)CCN2C(=O)c3ccccc3S2(=O)=O)c1	none
CC(C)C(=O)Nc1nnc(CSCc2ccccc2F)s1	none
COc1ccc(/C(N)=N/OC(=O)c2cccs2)cc1OC	none
CC(=O)Oc1ccc(/C=C2/Oc3ccccc3C2=O)cc1	SENP7 inh 78, SENP6 block 87, SENP8 block-2 83 | SENP8 conf inactive | SENP6 confirm 61 | SENP7 conf inactive | Casp3 SENP sel 71 | Luc interf inactive
COc1ccc2c(c1)CCc1c(C(=O)NC3CCCCC3)noc1-2	SENP7 inh 86 | SENP8 conf inactive | SENP6 confirm inactive | SENP7 conf inactive | Casp3 SENP sel inactive | Luc interf inactive
Clc1ccccc1Nc1nc2ccccc2o1	SENP7 inh 100, SENP6 block 95, SENP8 block-2 95 | SENP8 conf inactive | SENP6 confirm 100 | SENP7 conf 103 | Casp3 SENP sel 98 | Luc interf 97
COc1cccc(OCc2nc3ccccc3[nH]2)c1	SENP7 inh 74, SENP6 block 67, SENP8 block-2 65 | SENP8 conf 73 | SENP6 confirm 72 | SENP7 conf 93 | Casp3 SENP sel 86 | Luc interf 75
O=[N+]([O-])c1cc(Cl)ccc1-c1nc(-c2ccncc2)no1	none
Cc1ccc(-n2c(C)cc(C(=O)CSc3nnnn3C)c2C)cc1	SENP7 inh 69, SENP8 block-2 60 | SENP8 conf 80 | SENP6 confirm 78 | SENP7 conf 95 | Casp3 SENP sel 79 | Luc interf 76
N/C(=N\OC(=O)c1ccc(F)cc1)c1ccc(Br)cc1	none
O=C(COc1ccccc1Cl)Nc1ccc(Cl)cn1	SENP6 block 74 | SENP8 conf inactive | SENP6 confirm 61 | SENP7 conf 86 | Casp3 SENP sel 60 | Luc interf inactive
CCOc1cccc(C(=O)Nc2nnc(-c3ccco3)s2)c1	SENP7 inh 73, SENP6 block 68, SENP8 block-2 60 | SENP8 conf inactive | SENP6 confirm inactive | SENP7 conf inactive | Casp3 SENP sel inactive | Luc interf inactive
NC(=O)c1ccc(N=Nc2c(O)c3ccccc3[nH]c2=O)cc1	none (no result: SENP8 block-1, SENP1 inh)
COc1ccc(O)c(/C=N/N2CCCCC2)c1	SENP7 inh 83, SENP6 block 80, SENP8 block-2 77 | SENP8 conf 78 | SENP6 confirm 80 | SENP7 conf 96 | Casp3 SENP sel 88 | Luc interf 69
COc1cccc(Nc2nc(-c3sc(NC(=O)c4ccccc4)nc3C)cs2)c1	SENP6 block 59 | SENP8 conf inactive | SENP6 confirm inactive | SENP7 conf inactive | Casp3 SENP sel inactive | Luc interf inactive
COc1ccc(-c2cc(-c3ccccc3O)[nH]n2)cc1	SENP7 inh 94, SENP6 block 97, SENP8 block-2 92 | SENP8 conf 96 | SENP6 confirm 97 | SENP7 conf 102 | Casp3 SENP sel 78 | Luc interf 94
O=C(Nc1ccc2nccnc2c1)c1cnccn1	none
CCCCOc1ccc(-c2cc(C(=O)NNC(=S)NCC)c3ccccc3n2)cc1	SENP7 inh 93, SENP6 block 101, SENP8 block-2 94 | SENP8 conf 98 | SENP6 confirm 99 | SENP7 conf 103 | Casp3 SENP sel 98 | Luc interf 65
O=C(Nc1ccccc1)c1ccc(-c2ccccc2Cl)o1	SENP7 inh 60.2, SENP6 block 65.9 | SENP8 conf inactive | SENP6 confirm inactive | SENP7 conf 81.8 | Casp3 SENP sel inactive | Luc interf inactive
O=C(Nc1cccnc1)c1cc(-c2ccccc2O)on1	SENP7 inh 95.6, SENP8 block-2 88.4 | SENP8 conf 72.8 | SENP6 confirm 72.4 | SENP7 conf 98.8 | Casp3 SENP sel 91.0 | Luc interf 89.3
Cc1ccccc1C(=O)Nc1scc(-c2ccc(Br)cc2)c1C(=O)O	SENP6 block 86.3, SENP8 block-2 75.0 | SENP8 conf inactive | SENP6 confirm 53.1 | SENP7 conf inactive | Casp3 SENP sel 52.3 | Luc interf inactive
Cc1cccc(OCC(=O)Nc2nnc(-c3ccco3)s2)c1	none
COc1ccc(CCNC(=O)Cc2c(Cl)cccc2Cl)cc1	none
